CHRM1 PAM: potentiates human M1 receptor response to acetylcholine. CHO-K1 hM1, Fluo-8 calcium fluorescence, ACh EC20; 0% = ACh EC20, 100% = maximal ACh. activation, % at 3 µM. actives 0.088% (n = 360,000). AID 588819; in the data active = activation above about 19%, passing the limit was not always enough
Target sequence (P11229 whole entry, looked up): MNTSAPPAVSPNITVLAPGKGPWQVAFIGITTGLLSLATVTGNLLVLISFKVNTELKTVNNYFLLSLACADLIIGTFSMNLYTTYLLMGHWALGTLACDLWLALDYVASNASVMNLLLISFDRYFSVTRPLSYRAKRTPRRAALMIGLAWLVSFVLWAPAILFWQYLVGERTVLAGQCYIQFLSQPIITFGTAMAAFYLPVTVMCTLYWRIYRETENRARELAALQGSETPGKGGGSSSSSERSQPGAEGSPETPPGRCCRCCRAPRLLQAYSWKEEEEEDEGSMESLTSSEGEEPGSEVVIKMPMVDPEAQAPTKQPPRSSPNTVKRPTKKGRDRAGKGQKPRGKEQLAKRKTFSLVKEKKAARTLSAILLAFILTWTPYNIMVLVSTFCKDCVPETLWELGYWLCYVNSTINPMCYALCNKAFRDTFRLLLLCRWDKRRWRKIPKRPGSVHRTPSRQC
CHRM5 antagonist: antagonists of human muscarinic M5 receptor (CHRM5) | inhibition, % at 3 µM | P08912 | actives 0.59% (n = 360,000) | CHO-hM5 cells, Fluo-8 calcium fluorescence, ACh EC80;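 active = inhibition above a per-plate cutoff, the mean of that plate's test compounds plus 3 SD, cut at about 27% in these data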;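 also: 0% = acetylcholine EC80 with DMSO and 100% = DMSO without agonist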
CHRM5 PAM: CHRM5 positive allosteric modulation | actives 0.3% (n = 360,000) | AID 624038 | CHO-K1 hM5, Fluo-8 calcium, ACh EC20 PAM; 0% = ACh EC20, 100% = ACh EC100 | activation, % at 3 µM;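 active = activation above the run cutoff, the mean activation of all test compounds plus 3 SD, cut at about 18% in these data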
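Measured by: Fluo-8 calcium fluorescence; material: human M5 receptor in CHO-K1 cells; schedule: Post-acetylcholine fluorescence recording 140 s; benchmarks: low control EC20 acetylcholine (0%), high control EC100 acetylcholine (100%); read-out: Max/basal fluorescence ratio as % of EC20–EC100 ACh window; compound: single dose, 3 µM nominal final test concentration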
M5 ag: agonists of human muscarinic M5 receptor (CHRM5); P08912; CHO-K1 hM5 cells, Fluo-8 calcium fluorescence; 0% DMSO wells, 100% maximal acetylcholine response; activation, % at 3 µM; actives 0.19% (n = 360,000); AID 624037;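 active = activation above the run's mean over test compounds plus 3 SD, cut at about 23% in these data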;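 also: signal is peak over basal fluorescence ratio across the kinetic read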
CHRM1 agonist: activates human CHRM1 receptor; actives 0.33% (n = 360,000); activation, % at 3 µM; CHO-K1 hM1, Fluo-8 calcium fluorescence, agonist mode; 0% DMSO, 100% acetylcholine EC100; P11229; AID 588814;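 active = activation above the run's mean compound activation plus 3 SD, cut at about 16% in these data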;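 also: peak over basal fluorescence ratio within a 140 s kinetic read after compound addition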
M1 antag: antagonists of human M1 muscarinic receptor; P11229; CHO-K1 hM1, Fluo-8 calcium fluorescence, ACh EC80 antagonist; inhibition, % at 3 µM; actives 1.3% (n = 360,000); AID 588852;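 active = percent inhibition above its own plate's cutoff, namely the mean of that plate's compound wells plus 3 SD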;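 also: peak over basal fluorescence ratio during 140 s after agonist addition; 0% = ACh EC80 plus DMSO and 100% = DMSO alone without agonist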
Numbers without * were called inactive. An excerpt weighted towards active compounds, which were near 2% of everything screened.

How did Cc1ccccc1NC(=O)NCCCN1CCN(C2CCCCC2)CC1 do in these assays?
CHRM1 PAM: -4; CHRM5 antagonist: -5; CHRM5 PAM: 1; M5 ag: -8; CHRM1 agonist: -2; M1 antag: -10

Results for C[C@H](NC(=O)c1nc[nH]c1C(=O)NCC(=O)OCc1ccccc1)c1ccccc1 ?
CHRM1 PAM: -19; CHRM5 antagonist: 13; CHRM5 PAM: -32; M5 ag: 3; CHRM1 agonist: -2; M1 antag: 31*

How did NNC(=O)c1ccc(CSc2cccc3cccnc23)cc1 do in these assays?
CHRM1 PAM: 11; CHRM5 antagonist: 1; CHRM5 PAM: 3; M5 ag: 1; CHRM1 agonist: 29*; M1 antag: 0

How did CC(=O)NCC(=O)N(c1ccccc1)C1(C(=O)NC2CCCCC2)CCCCC1 do in these assays?
CHRM1 PAM: -6; CHRM5 antagonist: -4; CHRM5 PAM: 20*; M5 ag: -3; CHRM1 agonist: -1; M1 antag: -13

How did COc1ccc(NC(=O)C2Cc3c(-c4ccc5c(c4)OCO5)ccnc3O2)cc1OC (centres undefined) do in these assays?
CHRM1 PAM: -15; CHRM5 antagonist: 18; CHRM5 PAM: -13; M5 ag: 5; CHRM1 agonist: 2; M1 antag: 33*

How did COc1cccc(C(C(=O)NCc2ccccc2)N2CCN(c3cccc(C)c3C)CC2)c1OC (centres undefined) do in these assays?
CHRM5 antagonist: 7; CHRM5 PAM: -5; M5 ag: -2

What do the screens show for `O=C(C=Cc1ccc2c(c1)OCO2)c1ccccc1`?
CHRM1 PAM: 1; CHRM5 antagonist: -1; CHRM5 PAM: 0; M5 ag: 2; CHRM1 agonist: -2; M1 antag: -6

How did CCOCCn1ccc2c(OCC(=O)Nc3cc(OC)ccc3OC)cccc2c1=O do in these assays?
CHRM1 PAM: -8; CHRM5 antagonist: 5; CHRM5 PAM: -13; M5 ag: 0; CHRM1 agonist: -4; M1 antag: 8

What do the screens show for `C=CCNC(=O)c1ccc(CN2CCC(Cc3ccccc3)CC2)cc1`?
CHRM1 PAM: -28; CHRM5 antagonist: -6; CHRM5 PAM: -19; M5 ag: -23; CHRM1 agonist: -9; M1 antag: 74*

Results for COC(=O)c1cc(Sc2c(Cl)cccc2Cl)ccn1 ?
CHRM1 PAM: 7; CHRM5 antagonist: -11; CHRM5 PAM: 6; M5 ag: -1; CHRM1 agonist: -9; M1 antag: -1

How did O=C(Nc1ccc2c(c1)OCCO2)C1C(c2ccccc2)=Nc2ccccc2N1C(=O)c1cccnc1 (centres undefined) do in these assays?
CHRM5 antagonist: 2; CHRM5 PAM: -1; M5 ag: 4

How did CCCCN(CC)CCNC(=O)c1nn(-c2ccc(OC)cc2)c(=O)c2c1c1ccccc1n2C do in these assays?
CHRM1 PAM: 3; CHRM5 antagonist: 3; CHRM5 PAM: 2; M5 ag: -4; CHRM1 agonist: -10; M1 antag: -6

How did CCCCNC(=O)C1(C)CCN1Cc1cc(C)ccc1C (centres undefined) do in these assays?
CHRM1 PAM: -2; CHRM5 antagonist: 7; CHRM5 PAM: 1; M5 ag: 3; CHRM1 agonist: -6; M1 antag: 1

What do the screens show for `FC(F)(F)c1cccc(NC(=S)Nc2ccc(Cl)c(Cl)c2)c1`?
CHRM1 PAM: -5; CHRM5 antagonist: 6; CHRM5 PAM: -6; M5 ag: 8; CHRM1 agonist: 7; M1 antag: 4

What do the screens show for `CC(=O)c1c(C)oc2ccc(N(C(C)=O)S(=O)(=O)c3cccc4cccnc34)cc12`?
CHRM1 PAM: -25; CHRM5 antagonist: 20; CHRM5 PAM: -22; M5 ag: -12; CHRM1 agonist: 2; M1 antag: 60*

How did COc1ccc(NC(=O)COc2ccc(/C=N/O)cc2OC)cc1 do in these assays?
CHRM1 PAM: 7; CHRM5 antagonist: 3; CHRM5 PAM: 2; M5 ag: 2; CHRM1 agonist: -4; M1 antag: -5

How did Cc1cc(OCC(=O)Nc2ccc(CN3CCCCC3)cc2)ccc1Cl do in these assays?
CHRM1 PAM: -31; CHRM5 antagonist: 19; CHRM5 PAM: -15; M5 ag: 2; CHRM1 agonist: -4; M1 antag: 50*

Results for C[C@@H]1CN([C@H](C)CO)C(=O)CCCn2cc(nn2)CO[C@H]1CN(C)C(=O)Nc1ccccc1C(F)(F)F ?
CHRM1 PAM: -5; CHRM5 antagonist: -4; CHRM5 PAM: 1; M5 ag: 2; CHRM1 agonist: -2; M1 antag: 9

What do the screens show for `CCN(CC)C(=O)C1=C(C)N(Cc2ccc(C(C)(C)C)cc2)C(=O)C(CC(=O)NCC2CCCCC2)C1` (centres undefined)?
CHRM1 PAM: 10; CHRM5 antagonist: 4; CHRM5 PAM: -6; M5 ag: -1; CHRM1 agonist: -7; M1 antag: -17

Results for CN1CCC(N(C)C(=S)Nc2ccc(SC(F)F)cc2)CC1 ?
CHRM1 PAM: -3; CHRM5 antagonist: 6; CHRM5 PAM: -9; M5 ag: 3; CHRM1 agonist: 18*; M1 antag: -1

Results for CC(C)Oc1cccc(C(=O)C2CCCN(Cc3ccc(Oc4ncccn4)cc3)C2)c1 (centres undefined) ?
CHRM1 PAM: -28; CHRM5 antagonist: 12; CHRM5 PAM: -3; M5 ag: -15; CHRM1 agonist: -9; M1 antag: 83*

What do the screens show for `CCOC(=O)C1=CCC(c2ccc(N(CC)CC)cc2)N(S(=O)(=O)c2ccc(C)cc2)C1c1ccc([N+](=O)[O-])cc1` (centres undefined)?
CHRM5 antagonist: 8; CHRM5 PAM: -3; M5 ag: 0

What do the screens show for `CCOc1ccc(NC(=O)CCC(=O)NNC(=O)COc2ccc(C)cc2)cc1`?
CHRM1 PAM: 0; CHRM5 antagonist: 30*; CHRM5 PAM: -16; M5 ag: -2; CHRM1 agonist: -8; M1 antag: 3

Results for Cc1cc(/C=N/n2cnnc2)c(C)n1-c1ccc(OCc2ccc(Cl)cc2)cc1 ?
CHRM1 PAM: -15; CHRM5 antagonist: 25; CHRM5 PAM: -15; M5 ag: -5; CHRM1 agonist: 0; M1 antag: 38

Results for Cc1cccc(Nc2nc(N)nc(N)c2N=O)c1 ?
CHRM1 PAM: 7; CHRM5 antagonist: 12; CHRM5 PAM: -11; M5 ag: 23; CHRM1 agonist: 24*; M1 antag: -8

What do the screens show for `Cc1ccc(S(=O)c2ccc([N+](=O)[O-])c3nonc23)cc1` (centres undefined)?
CHRM1 PAM: 8; CHRM5 antagonist: 24; CHRM5 PAM: -3; M5 ag: 40*; CHRM1 agonist: 7; M1 antag: 2

High-throughput results from PubChem BioAssay.
